{"source": "ChEMBL document CHEMBL1275449", "about": "“Potent in vitro antifungal activities of naturally occurring acetylenic acids” (Antimicrob Agents Chemother, 2008)", "key": {"Aspergillus fumigatus [1]": {"tested_on": "Aspergillus fumigatus", "assay": "Antifungal activity against Aspergillus fumigatus ATCC 204305 after 48 h by CLSI method", "details": "ATCC 204305, 48 h"}, "Aspergillus niger": {"tested_on": "Aspergillus niger", "assay": "Antifungal activity against Aspergillus niger ATCC 16404 after 48 h by CLSI method", "details": "ATCC 16404, 48 h"}, "Candida albicans [2]": {"tested_on": "Candida albicans", "assay": "Antifungal activity against Candida albicans ATCC 14053 after 48 hrs by CLSI method", "type": "functional, organism-based", "details": "ATCC 14053, 48 h", "method_in_brief": "(§1)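 CLSI broth microdilution. Colonies from 24–72 h SD agar suspended in saline and sized by OD630 standard curve. Inoculum 1.5 × 10³ CFU/ml (final) in RPMI 1640 (0.2% dextrose, 0.03% glutamine, 0.165 M MOPS, pH 7.0). Twofold dilutions (11 levels) from 20% DMSO-saline, in duplicate. 35°C for 48 h, OD530 read before and after. IC50 fitted from % growth. MIC: no detectable growth. MFC: subculture onto SD agar.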"}, "Candida albicans [3]": {"tested_on": "Candida albicans", "assay": "Antifungal activity against Fluconazole resistant Candida albicans clinical isolate 17 after 48 hrs by CLSI method", "type": "functional, organism-based", "method_in_brief": "as §1"}, "Candida tropicalis": {"tested_on": "Candida tropicalis", "assay": "Antifungal activity against Candida tropicalis ATCC 750 after 48 hrs by CLSI method", "type": "functional, organism-based", "details": "ATCC 750, 48 h", "method_in_brief": "(§2)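 Yeast suspensions made from 3-5 colonies off 24-72 h SD agar plates in saline. They were diluted by OD630 standard curve in RPMI 1640 (0.2% dextrose, 0.03% glutamine, 0.165 M MOPS, pH 7.0) to 1.5 × 10³ CFU/ml. Twofold dilutions (11 concentrations, 20% DMSO-saline) run in duplicate. OD530 read before and after 35°C, 48 h. Line values are top test concentrations; no-growth endpoints give MIC/MFC.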"}, "SK-MEL": {"tested_on": "SK-MEL", "assay": "Cytotoxicity against human SK-MEL cells up to 32 uM by neutral red method", "type": "cell-based", "method_in_brief": "(§3)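 Neutral red uptake cytotoxicity, top concentration 32 μM.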"}, "Candida albicans [4]": {"tested_on": "Candida albicans", "assay": "Antifungal activity against Candida albicans ATCC 60193 after 48 hrs by CLSI method", "type": "functional, organism-based", "details": "ATCC 60193, 48 h", "method_in_brief": "as §1"}, "Aspergillus flavus": {"tested_on": "Aspergillus flavus", "assay": "Antifungal activity against Aspergillus flavus ATCC 204304 after 48 h by CLSI method", "details": "ATCC 204304, 48 h"}, "Candida albicans [5]": {"tested_on": "Candida albicans", "assay": "Antifungal activity against Fluconazole resistant Candida albicans clinical isolate 1 after 48 hrs by CLSI method", "type": "functional, organism-based", "method_in_brief": "as §1"}, "Candida albicans [6]": {"tested_on": "Candida albicans", "assay": "Antifungal activity against Candida albicans ATCC 200955 after 48 hrs by CLSI method", "type": "functional, organism-based", "details": "ATCC 200955, 48 h", "method_in_brief": "as §1"}, "KB": {"tested_on": "KB", "assay": "Cytotoxicity against human KB cells up to 32 uM by neutral red method", "type": "cell-based", "method_in_brief": "as §3"}, "[7]": {"tested_on": "Trichophyton mentagrophytes", "assay": "Antifungal activity against Trichophyton mentagrophytes ATCC MYA-4439 by CLSI method", "type": "functional, organism-based", "method_in_brief": "(§4)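 Growth scraped from 1- to 6-week-old potato dextrose slants and filtered through Miracloth. Diluted in 5% Alamar blue-RPMI 1640 (MOPS pH 7.0) to 2.7 × 10⁴ CFU/ml. Eleven twofold dilutions in duplicate. Fluorescence at 544 nm excitation/590 nm emission read before and after 35°C, 5 days. IC50 fitted from percent growth. MIC taken as no detectable growth; MFC from clear or blue wells plated on PD agar.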"}, "Candida albicans [8]": {"tested_on": "Candida albicans", "assay": "Antifungal activity against Candida albicans ATCC 90028 after 48 hrs by CLSI method", "type": "functional, organism-based", "details": "ATCC 90028, 48 h", "method_in_brief": "as §1"}, "Vero": {"tested_on": "Vero", "assay": "Cytotoxicity against African green monkey Vero cells up to 32 uM by neutral red method", "type": "cell-based", "details": "chlorocebus sabaeus", "method_in_brief": "as §3"}, "Trichophyton rubrum [9]": {"tested_on": "Trichophyton rubrum", "assay": "Antifungal activity against Trichophyton rubrum ATCC 10218 by CLSI method", "type": "functional, organism-based", "method_in_brief": "as §4"}, "BT-549": {"tested_on": "BT-549", "assay": "Cytotoxicity against human BT549 cells up to 32 uM by neutral red method", "type": "cell-based", "method_in_brief": "as §3"}, "LLC-PK1": {"tested_on": "LLC-PK1", "assay": "Cytotoxicity against pig LLC-PK1 cells up to 32 uM by neutral red method", "type": "cell-based, Sus scrofa", "method_in_brief": "as §3"}, "Cryptococcus neoformans": {"tested_on": "Cryptococcus neoformans", "assay": "Antifungal activity against Cryptococcus neoformans ATCC 90113 after 72 hrs by CLSI method", "type": "functional, organism-based", "details": "ATCC 90113, 72 h", "method_in_brief": "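SD broth replaced RPMI because growth in RPMI was poor; other CLSI conditions were kept. Inoculum was 1.5 × 10³ CFU/ml from colonies on SD agar, checked by plating. Twofold serial dilutions (11 concentrations) in 20% DMSO-saline were tested in duplicate. OD530 was read before and after incubation at 35°C for 72 h. Percent growth gave IC50; the MIC is the lowest concentration with no detectable growth.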"}, "Candida albicans [10]": {"tested_on": "Candida albicans", "assay": "Antifungal activity against Candida albicans ATCC 32354 after 48 hrs by CLSI method", "type": "functional, organism-based", "details": "ATCC 32354, 48 h", "method_in_brief": "as §1"}, "[11]": {"tested_on": "Trichophyton mentagrophytes", "assay": "Antifungal activity against Trichophyton mentagrophytes ATCC 9533 by CLSI method", "type": "functional, organism-based", "method_in_brief": "as §4"}, "Pichia kudriavzevii": {"tested_on": "Pichia kudriavzevii", "assay": "Antifungal activity against Candida krusei ATCC 6258 after 48 hrs by CLSI method", "type": "functional, organism-based", "details": "ATCC 6258, 48 h", "method_in_brief": "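Candida inocula came from 24–72-h SD agar colonies suspended in saline. They were diluted by OD630 standard curve into RPMI 1640 (0.2% dextrose, 0.03% glutamine, 0.165 M MOPS, pH 7.0) to 1.5 × 10³ CFU/ml. Compounds were run as 11 twofold dilutions in 20% DMSO-saline, in duplicate, at 35°C for 48 h, with OD530 read before and after. Percent growth at the top concentration, IC50, MIC, and MFC (SD agar plating) were derived.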"}, "Candida parapsilosis": {"tested_on": "Candida parapsilosis", "assay": "Antifungal activity against Candida parapsilosis ATCC 22019 after 48 hrs by CLSI method", "type": "functional, organism-based", "details": "Lodderomyces parapsilosis, ATCC 22019, 48 h", "method_in_brief": "as §2"}, "Aspergillus fumigatus [12]": {"tested_on": "Aspergillus fumigatus", "assay": "Antifungal activity against Aspergillus fumigatus ATCC 90906 after 48 h by CLSI method", "details": "ATCC 90906, 48 h"}, "Trichophyton rubrum [13]": {"tested_on": "Trichophyton rubrum", "assay": "Antifungal activity against Trichophyton rubrum ATCC MYA-4438 by CLSI method", "type": "functional, organism-based", "method_in_brief": "as §4"}, "SK-OV-3": {"tested_on": "SK-OV-3", "assay": "Cytotoxicity against human SKOV3 cells up to 32 uM by neutral red method", "type": "cell-based", "method_in_brief": "as §3"}}, "data": [{"smiles": "CCCCCC#CCC#CCC#CCC#CCCCC(=O)O", "values": [{"measurement": "IC50", "setting": "Aspergillus fumigatus [1]", "result": 10, "unit": "µM"}, {"measurement": "MIC", "setting": "Aspergillus fumigatus [1]", "result": 84.5, "unit": "µM"}, {"measurement": "IC50", "setting": "Aspergillus niger", "result": 100, "unit": "µM"}, {"measurement": "IC50", "setting": "Candida albicans [2]", "result": 8.1, "unit": "µM"}, {"measurement": "MIC", "setting": "Candida albicans [2]", "result": 63.3, "unit": "µM"}, {"measurement": "IC50", "setting": "Candida albicans [3]", "result": 3.5, "unit": "µM"}, {"measurement": "MIC", "setting": "Candida albicans [3]", "result": 42.2, "unit": "µM"}, {"measurement": "IC50", "setting": "Candida tropicalis", "result": 27.7, "unit": "µM"}, {"measurement": "Activity", "setting": "SK-MEL", "result": "Non-toxic"}, {"measurement": "IC50", "setting": "Candida albicans [4]", "result": 4.5, "unit": "µM"}, {"measurement": "MIC", "setting": "Candida albicans [4]", "result": 63.3, "unit": "µM"}, {"measurement": "IC50", "setting": "Aspergillus flavus", "result": "> 169", "unit": "µM"}, {"measurement": "IC50", "setting": "Candida albicans [5]", "result": 1.7, "unit": "µM"}, {"measurement": "MIC", "setting": "Candida albicans [5]", "result": 42.2, "unit": "µM"}, {"measurement": "IC50", "setting": "Candida albicans [6]", "result": 2, "unit": "µM"}, {"measurement": "MFC", "setting": "Candida albicans [6]", "result": 21.1, "unit": "µM"}, {"measurement": "MIC", "setting": "Candida albicans [6]", "result": 5.3, "unit": "µM"}, {"measurement": "Activity", "setting": "KB", "result": "Non-toxic"}, {"measurement": "IC50", "setting": "[7]", "result": 6.7, "unit": "µM"}, {"measurement": "MIC", "setting": "[7]", "result": 31.7, "unit": "µM"}, {"measurement": "IC50", "setting": "Candida albicans [8]", "result": 5, "unit": "µM"}, {"measurement": "MIC", "setting": "Candida albicans [8]", "result": 42.2, "unit": "µM"}, {"measurement": "Activity", "setting": "Vero", "result": "Non-toxic"}, {"measurement": "IC50", "setting": "Trichophyton rubrum [9]", "result": 8.4, "unit": "µM"}, {"measurement": "MIC", "setting": "Trichophyton rubrum [9]", "result": 15.8, "unit": "µM"}, {"measurement": "Activity", "setting": "BT-549", "result": "Non-toxic"}, {"measurement": "Activity", "setting": "LLC-PK1", "result": "Non-toxic"}, {"measurement": "IC50", "setting": "Cryptococcus neoformans", "result": "> 169", "unit": "µM"}, {"measurement": "IC50", "setting": "Candida albicans [10]", "result": 4, "unit": "µM"}, {"measurement": "MIC", "setting": "Candida albicans [10]", "result": 31.7, "unit": "µM"}, {"measurement": "IC50", "setting": "[11]", "result": 14.2, "unit": "µM"}, {"measurement": "MIC", "setting": "[11]", "result": 21.1, "unit": "µM"}, {"measurement": "IC50", "setting": "Pichia kudriavzevii", "result": "> 169", "unit": "µM"}, {"measurement": "IC50", "setting": "Candida parapsilosis", "result": 5.4, "unit": "µM"}, {"measurement": "MIC", "setting": "Candida parapsilosis", "result": 63.3, "unit": "µM"}, {"measurement": "IC50", "setting": "Aspergillus fumigatus [12]", "result": 13.3, "unit": "µM"}, {"measurement": "MIC", "setting": "Aspergillus fumigatus [12]", "result": 84.5, "unit": "µM"}, {"measurement": "IC50", "setting": "Trichophyton rubrum [13]", "result": 2.9, "unit": "µM"}, {"measurement": "MIC", "setting": "Trichophyton rubrum [13]", "result": 31.7, "unit": "µM"}, {"measurement": "Activity", "setting": "SK-OV-3", "result": "Non-toxic"}]}]}
